In ChEMBL document CHEMBL3352791, “Thioaryl naphthylmethanone oxime ether analogs as novel anticancer agents” (J Med Chem, 2014):
Active and inactive are the calls of the source. The rule behind the calls is not given here.

Columns and labels:
[1] = target: Induced myeloid leukemia cell differentiation protein Mcl-1 (Homo sapiens) (UniProt Q07820); assay: Inhibition of EGF-induced phosphorylated Mcl1 in human MDA-MB-231 cells at 1 uM by ELISA; type: cell-based
[2] = test system: MDA-MB-231; assay: Inhibition of MMP9 expression in human MDA-MB-231 cells at 1 uM after 24 hrs by qPCR analysis; type: functional, cell-based
Outline: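 MDA-MB-231 cells treated at 1µM. Transcript levels measured by qPCR with GAPDH as internal control.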

[3] = target: Epidermal growth factor receptor (Homo sapiens) (UniProt P00533); assay: Inhibition of EGF-induced EGFR phosphorylation at Tyr1148 in human MDA-MB-231 cells at 1 uM by ELISA; type: cell-based
[4] = target: Mitogen-activated protein kinase; ERK1/ERK2 (Homo sapiens) (UniProt P27361+P28482); assay: Inhibition of EGF-induced ERK1/2 phosphorylation in human MDA-MB-231 cells at 1 uM by ELISA; type: cell-based
[5] = test system: MDA-MB-231; assay: Cytotoxicity against human MDA-MB-231 cells assessed as cell viability at 5 uM by MTT assay in presence of 100 ng/ml pertussis toxin for 16 hrs; type: functional, cell-based
[6] = test system: MCF7; assay: Antitumor activity against human MCF7 cells xenografted in NIH-3 mouse assessed as effect on tumor volume at 8 mg/kg, po for 29 days relative to control; type: functional, organism-based; set-up: dose 8 mg/kg
Outline: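 MCF-7 cells (5x10^6 in 100μl PBS) injected intraperitoneally into NIH-III nude mice; after tumor induction, groups of n=10 dosed orally daily for 29 days at 8 or 16 mg/kg/day in 1% carboxymethyl cellulose (vehicle controls). Tumor diameter by vernier calipers every third day; volume = π/6×d³ (d mean diameter).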

[7] = target: Platelet-derived growth factor receptor beta (Homo sapiens) (UniProt P09619); assay: Inhibition of PDGFRbeta (unknown origin) at 10 uM
Outline: (§1)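 Cell-free kinase profiling was run as a standard 33P-ATP-based in vitro kinase assay.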

[8] = target: T1, Signal transducer and activator of transcription 1-alpha/beta (Homo sapiens) (UniProt P42224); assay: Inhibition of EGF-induced STAT1 phosphorylation in human MCF7 cells at 1 uM by ELISA; type: cell-based
T1 sequence (whole entry): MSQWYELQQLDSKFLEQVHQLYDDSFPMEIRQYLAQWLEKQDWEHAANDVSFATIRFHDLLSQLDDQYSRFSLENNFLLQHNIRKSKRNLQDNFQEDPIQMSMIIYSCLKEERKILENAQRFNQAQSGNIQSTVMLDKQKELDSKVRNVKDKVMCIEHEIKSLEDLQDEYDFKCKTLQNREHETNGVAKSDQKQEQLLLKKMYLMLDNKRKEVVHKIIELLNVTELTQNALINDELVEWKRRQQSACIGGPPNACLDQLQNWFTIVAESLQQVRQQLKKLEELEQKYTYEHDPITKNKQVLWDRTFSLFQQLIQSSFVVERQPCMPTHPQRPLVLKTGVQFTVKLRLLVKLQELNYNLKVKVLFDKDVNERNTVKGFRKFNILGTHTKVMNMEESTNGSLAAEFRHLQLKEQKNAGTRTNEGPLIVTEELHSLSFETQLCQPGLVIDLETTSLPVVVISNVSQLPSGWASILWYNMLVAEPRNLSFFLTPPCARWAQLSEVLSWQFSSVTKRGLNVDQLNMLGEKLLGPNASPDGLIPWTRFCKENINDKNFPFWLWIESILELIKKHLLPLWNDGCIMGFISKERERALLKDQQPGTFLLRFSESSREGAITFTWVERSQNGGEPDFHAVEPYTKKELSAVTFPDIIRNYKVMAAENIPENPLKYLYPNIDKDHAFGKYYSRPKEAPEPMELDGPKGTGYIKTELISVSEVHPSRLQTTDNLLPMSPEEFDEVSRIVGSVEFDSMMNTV

[9] = target: Transforming growth factor beta-1 proprotein (Homo sapiens) (UniProt P01137); assay: Inhibition of TGFbeta1 (unknown origin) at 10 uM
[10] = test system: MDA-MB-231; assay: Cytotoxicity against human […] cells assessed as cell viability at 5 uM by MTT assay in presence of z-IETD-FMK caspase-8 inhibitor; type: functional, cell-based
Outline: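 Cells seeded 1×10^4/well in DMEM with 10% FBS, adhered overnight, serum-starved 4 h; pre-incubated 2 h with Z-IETD-FMK or Z-LEHD-FMK (10µM each), then 5μM compound for a further 24 h; viability by MTT.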

[11] = test system: MDA-MB-231; assay: Antiinvasion activity in human MDA-MB-231 cells assessed as inhibition of FBS-induced cell invaded to matrigel coated invasion chamber at 1 uM after 24 hrs by Transwell invasion assay; type: functional, cell-based
[12] = target: Epidermal growth factor receptor (Homo sapiens) (UniProt P00533); assay: Inhibition of EGF-induced EGFR phosphorylation at Tyr1045 in human MDA-MB-231 cells at 1 uM by ELISA; type: cell-based
[13] = target: Mast/stem cell growth factor receptor Kit (Homo sapiens) (UniProt P10721); assay: Inhibition of cKit (unknown origin) at 10 uM; outline: as §1
[14] = test system: MDA-MB-231; assay: Antiproliferative activity against human […] cells assessed as growth recovery treated up to 5 uM for 24 hrs followed by maintained in drug free medium for 72 hrs by MTT assay; type: functional
[15] = Cytotoxicity against human MCF10A cells after 72 hrs by MTT assay; type: ADME, cell-based; settings: MCF-10A
[16] = Safety index, ratio of IC50 for human MCF10A cells to EC50 for human SW620 cells; type: toxicity, cell-based, SW-620; settings: MCF10A cells versus SW620 cells, read-out: Ratio IC50/EC50
Outline: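 Safety index is the IC50 in the normal cells divided by the EC50 in the cancer cells. Both values come from MTT assays: cells in DMEM with 10% FBS, serum-starved 4 h, then exposed to compound across a 100nM-50µM dose range with 0.1% DMSO as vehicle control.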

[17] = test system: MDA-MB-231; assay: Cell cycle arrest in human […] cells assessed as accumulation at S phase at 5 uM by propidium iodide staining by FACS analysis (reference value: 13.72%); type: functional
[18] = test system: MCF7; assay: Antitumor activity against human MCF7 cells xenografted in NIH-3 mouse assessed as reduction in tumor volume at 16 mg/kg, po for 25 days relative to control; type: functional; settings: MCF7, 600 h
[19] = Antiproliferative activity against human COLO205 cells after 24 hrs by MTT assay; type: functional, cell-based; settings: COLO 205, 24 h
Outline: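 MTT viability: cells seeded at 1×10^4 per well in DMEM with 10% FBS, left to adhere overnight, then serum-starved 4 h. Compounds were given at a range of doses, with 0.1% DMSO vehicle as control. EC50 was taken from dose-response curves spanning 100nM-50µM. Data are mean ± SEM from at least three independent experiments.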

[20] = test system: MDA-MB-231; assay: Cell cycle arrest in human […] cells assessed as accumulation at subG1 phase at 5 uM by propidium iodide staining by FACS analysis (reference value: 0.3%); type: functional
[21] = test system: MDA-MB-231; assay: Cell cycle arrest in human […] cells assessed as accumulation at G2 phase at 2.5 uM by propidium iodide staining by FACS analysis (reference value: 22.74%); type: functional

Sequence of Epidermal growth factor receptor (Homo sapiens) (P00533 whole entry): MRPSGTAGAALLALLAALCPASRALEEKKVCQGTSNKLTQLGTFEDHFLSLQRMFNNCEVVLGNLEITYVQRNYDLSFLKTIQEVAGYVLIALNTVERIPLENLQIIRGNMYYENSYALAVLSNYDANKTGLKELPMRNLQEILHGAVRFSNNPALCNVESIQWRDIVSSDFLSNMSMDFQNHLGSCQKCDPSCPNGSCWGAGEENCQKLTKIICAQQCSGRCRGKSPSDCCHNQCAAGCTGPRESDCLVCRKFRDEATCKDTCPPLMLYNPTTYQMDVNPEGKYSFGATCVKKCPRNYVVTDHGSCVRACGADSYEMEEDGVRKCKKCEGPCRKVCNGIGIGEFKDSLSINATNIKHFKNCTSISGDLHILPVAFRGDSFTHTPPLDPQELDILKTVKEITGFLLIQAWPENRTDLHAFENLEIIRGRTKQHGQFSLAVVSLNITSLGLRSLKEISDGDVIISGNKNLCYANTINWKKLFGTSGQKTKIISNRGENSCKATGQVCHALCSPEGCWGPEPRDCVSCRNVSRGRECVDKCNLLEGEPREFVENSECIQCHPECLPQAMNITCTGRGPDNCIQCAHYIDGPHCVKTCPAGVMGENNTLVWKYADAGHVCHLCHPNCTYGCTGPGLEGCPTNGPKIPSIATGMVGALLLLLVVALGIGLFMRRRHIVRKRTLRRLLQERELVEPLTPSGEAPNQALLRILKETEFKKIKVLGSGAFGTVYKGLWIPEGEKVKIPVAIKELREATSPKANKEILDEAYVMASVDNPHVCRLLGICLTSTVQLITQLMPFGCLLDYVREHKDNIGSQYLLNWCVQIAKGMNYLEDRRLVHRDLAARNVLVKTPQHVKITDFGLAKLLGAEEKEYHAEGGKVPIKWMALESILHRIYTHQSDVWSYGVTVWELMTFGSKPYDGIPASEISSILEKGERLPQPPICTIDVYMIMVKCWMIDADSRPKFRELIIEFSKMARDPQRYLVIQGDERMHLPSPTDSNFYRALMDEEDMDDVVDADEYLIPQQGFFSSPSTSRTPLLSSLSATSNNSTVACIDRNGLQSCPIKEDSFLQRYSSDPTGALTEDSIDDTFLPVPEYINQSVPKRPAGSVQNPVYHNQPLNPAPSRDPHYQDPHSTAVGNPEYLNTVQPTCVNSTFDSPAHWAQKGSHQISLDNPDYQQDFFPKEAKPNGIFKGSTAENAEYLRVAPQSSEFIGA
Sequence of Induced myeloid leukemia cell differentiation protein Mcl-1 (Homo sapiens) (Q07820 whole entry): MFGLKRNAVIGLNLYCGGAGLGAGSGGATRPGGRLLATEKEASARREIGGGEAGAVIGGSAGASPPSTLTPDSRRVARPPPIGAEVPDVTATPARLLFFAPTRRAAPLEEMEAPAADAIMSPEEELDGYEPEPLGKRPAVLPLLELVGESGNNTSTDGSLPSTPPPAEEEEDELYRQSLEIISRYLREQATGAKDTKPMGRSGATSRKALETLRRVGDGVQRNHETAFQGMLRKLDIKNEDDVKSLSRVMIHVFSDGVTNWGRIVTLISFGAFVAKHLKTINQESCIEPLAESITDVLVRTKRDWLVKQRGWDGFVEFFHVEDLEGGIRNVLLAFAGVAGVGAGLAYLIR
Sequence of Mast/stem cell growth factor receptor Kit (Homo sapiens) (P10721 whole entry): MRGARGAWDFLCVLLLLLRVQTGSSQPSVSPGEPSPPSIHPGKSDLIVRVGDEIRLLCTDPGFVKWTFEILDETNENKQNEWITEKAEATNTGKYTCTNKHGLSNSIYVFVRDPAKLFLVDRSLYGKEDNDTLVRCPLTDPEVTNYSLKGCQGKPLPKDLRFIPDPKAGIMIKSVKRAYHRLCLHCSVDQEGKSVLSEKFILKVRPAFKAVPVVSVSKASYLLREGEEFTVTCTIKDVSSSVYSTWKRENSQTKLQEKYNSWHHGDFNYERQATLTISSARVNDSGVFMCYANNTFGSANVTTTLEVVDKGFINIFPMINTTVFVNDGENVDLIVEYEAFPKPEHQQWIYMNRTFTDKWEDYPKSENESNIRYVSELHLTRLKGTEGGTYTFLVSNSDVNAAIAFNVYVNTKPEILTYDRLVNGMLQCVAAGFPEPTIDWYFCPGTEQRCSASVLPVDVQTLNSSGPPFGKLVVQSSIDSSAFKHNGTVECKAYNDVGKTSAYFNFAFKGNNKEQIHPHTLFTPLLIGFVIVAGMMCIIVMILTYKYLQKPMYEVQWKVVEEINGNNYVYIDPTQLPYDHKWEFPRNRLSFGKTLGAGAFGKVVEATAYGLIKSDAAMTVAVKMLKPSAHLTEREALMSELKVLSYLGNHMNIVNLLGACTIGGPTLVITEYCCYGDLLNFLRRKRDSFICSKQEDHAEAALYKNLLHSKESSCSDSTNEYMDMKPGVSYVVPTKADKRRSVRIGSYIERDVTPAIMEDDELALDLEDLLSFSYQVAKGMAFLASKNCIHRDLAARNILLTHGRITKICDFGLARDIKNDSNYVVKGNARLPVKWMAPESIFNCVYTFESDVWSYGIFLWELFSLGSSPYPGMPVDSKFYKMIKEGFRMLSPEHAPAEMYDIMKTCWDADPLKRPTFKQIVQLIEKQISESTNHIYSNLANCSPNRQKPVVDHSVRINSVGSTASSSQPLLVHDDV
Sequence of Platelet-derived growth factor receptor beta (Homo sapiens) (P09619 whole entry): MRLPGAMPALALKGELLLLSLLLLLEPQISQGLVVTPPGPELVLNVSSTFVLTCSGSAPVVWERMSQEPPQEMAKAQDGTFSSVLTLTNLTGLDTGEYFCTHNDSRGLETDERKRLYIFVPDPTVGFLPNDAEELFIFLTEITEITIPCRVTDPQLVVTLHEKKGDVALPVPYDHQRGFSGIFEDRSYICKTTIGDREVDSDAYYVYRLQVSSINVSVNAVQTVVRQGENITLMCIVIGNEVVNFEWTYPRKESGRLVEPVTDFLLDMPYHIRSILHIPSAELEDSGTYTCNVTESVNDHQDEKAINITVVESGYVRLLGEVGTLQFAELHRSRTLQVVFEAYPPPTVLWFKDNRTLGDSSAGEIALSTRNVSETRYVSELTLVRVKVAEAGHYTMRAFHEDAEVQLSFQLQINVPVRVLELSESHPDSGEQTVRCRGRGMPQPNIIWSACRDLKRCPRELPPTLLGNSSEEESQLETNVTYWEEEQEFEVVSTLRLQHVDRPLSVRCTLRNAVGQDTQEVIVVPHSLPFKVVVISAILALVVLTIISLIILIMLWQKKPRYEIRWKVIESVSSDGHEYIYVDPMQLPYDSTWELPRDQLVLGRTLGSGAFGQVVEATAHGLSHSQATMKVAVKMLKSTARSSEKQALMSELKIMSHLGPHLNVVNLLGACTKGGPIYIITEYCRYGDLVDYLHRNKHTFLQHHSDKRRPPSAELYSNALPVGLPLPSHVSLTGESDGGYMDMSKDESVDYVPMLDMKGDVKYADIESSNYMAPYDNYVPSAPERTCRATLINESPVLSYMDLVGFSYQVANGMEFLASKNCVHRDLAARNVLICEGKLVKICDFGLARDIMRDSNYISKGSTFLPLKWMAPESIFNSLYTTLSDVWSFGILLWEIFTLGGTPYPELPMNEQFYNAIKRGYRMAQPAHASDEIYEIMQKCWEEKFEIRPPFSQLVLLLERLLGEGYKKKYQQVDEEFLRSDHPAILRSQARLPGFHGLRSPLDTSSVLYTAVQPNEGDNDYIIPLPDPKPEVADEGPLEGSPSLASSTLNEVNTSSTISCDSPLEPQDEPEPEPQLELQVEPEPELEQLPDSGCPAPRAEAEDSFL
Sequence of Transforming growth factor beta-1 proprotein (Homo sapiens) (P01137 279-390 limits assumed): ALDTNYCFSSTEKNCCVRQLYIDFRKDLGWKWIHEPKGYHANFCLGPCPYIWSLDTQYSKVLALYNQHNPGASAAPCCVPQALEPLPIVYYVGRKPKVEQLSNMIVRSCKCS
Sequence of Mitogen-activated protein kinase; ERK1/ERK2 (Homo sapiens) (P27361 whole entry, looked up): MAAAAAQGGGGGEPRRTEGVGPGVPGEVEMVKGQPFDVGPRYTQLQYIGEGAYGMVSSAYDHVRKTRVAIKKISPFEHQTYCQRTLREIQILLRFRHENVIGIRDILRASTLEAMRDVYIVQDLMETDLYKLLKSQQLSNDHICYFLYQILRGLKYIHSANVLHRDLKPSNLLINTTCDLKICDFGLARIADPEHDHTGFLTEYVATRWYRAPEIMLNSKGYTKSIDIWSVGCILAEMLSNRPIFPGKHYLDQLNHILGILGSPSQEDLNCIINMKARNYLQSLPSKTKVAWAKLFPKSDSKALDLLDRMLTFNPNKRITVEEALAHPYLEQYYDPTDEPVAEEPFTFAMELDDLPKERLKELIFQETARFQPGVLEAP
Sequence of Mitogen-activated protein kinase; ERK1/ERK2 (Homo sapiens) (P28482 whole entry, looked up): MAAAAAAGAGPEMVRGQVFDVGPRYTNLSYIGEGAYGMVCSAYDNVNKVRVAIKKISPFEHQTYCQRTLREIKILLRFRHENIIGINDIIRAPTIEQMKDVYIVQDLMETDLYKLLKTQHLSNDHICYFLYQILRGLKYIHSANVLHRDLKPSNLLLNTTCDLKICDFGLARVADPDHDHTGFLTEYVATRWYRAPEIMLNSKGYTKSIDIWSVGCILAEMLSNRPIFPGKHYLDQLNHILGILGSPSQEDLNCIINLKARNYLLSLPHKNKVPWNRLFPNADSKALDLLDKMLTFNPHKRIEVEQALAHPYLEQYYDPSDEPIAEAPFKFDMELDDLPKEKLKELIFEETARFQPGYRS

CCN(CC)CCO/N=C(\c1ccc(SC)cc1)c1cccc2ccccc12
inhibition [1]: Active
inhibition [2]: Active
inhibition [3]: Active
inhibition [4]: Active
inhibition [5]: inactive
inhibition [6]: inactive
inhibition [7]: inactive
inhibition [8]: inactive
inhibition [9]: inactive
Activity [10]: inactive
Activity [11]: Active
inhibition [12]: Active
inhibition [13]: inactive

CCN(CC)CCO/N=C(\c1ccc(SC)cc1)c1cccc2ccccc12.O=C(O)C(=O)O
Activity [14]: 20%
IC50 [15]: 50 µM
selectivity ratio [16]: 2.2
Activity [17]: 3.65%
inhibition in vivo at 16 mg/kg [18]: 50%
EC50 [19]: 4.2 µM
Activity [20]: 0.9%
Activity [21]: 6.22%
